{"source": "ChEMBL document CHEMBL2440017", "about": "“Discovery of a potent, selective, and orally bioavailable histamine H3 receptor antagonist SAR110068 for the treatment of sleep-wake disorders” (Bioorg Med Chem Lett, 2013)", "key": {"Cytochrome P450 2C9": {"target": "Cytochrome P450 2C9 (Homo sapiens, UniProt P11712)", "sequence (P11712 whole entry)": "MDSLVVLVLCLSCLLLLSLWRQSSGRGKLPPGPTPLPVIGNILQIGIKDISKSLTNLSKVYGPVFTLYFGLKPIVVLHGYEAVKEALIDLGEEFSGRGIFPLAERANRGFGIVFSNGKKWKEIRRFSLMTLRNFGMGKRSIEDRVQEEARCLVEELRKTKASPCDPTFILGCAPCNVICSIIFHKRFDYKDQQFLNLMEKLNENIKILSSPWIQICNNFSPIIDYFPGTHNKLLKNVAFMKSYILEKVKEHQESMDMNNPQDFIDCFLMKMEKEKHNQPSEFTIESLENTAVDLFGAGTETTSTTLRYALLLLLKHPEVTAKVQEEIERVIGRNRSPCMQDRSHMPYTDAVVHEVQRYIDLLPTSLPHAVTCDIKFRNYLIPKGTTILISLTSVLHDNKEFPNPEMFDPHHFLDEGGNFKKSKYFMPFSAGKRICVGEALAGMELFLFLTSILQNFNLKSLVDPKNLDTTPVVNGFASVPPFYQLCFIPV", "assay": "Inhibition of CYP2C9 (unknown origin)", "format": "ADME"}, "Plasma [1]": {"tested_on": "Plasma", "assay": "Metabolic stability in dog plasma", "format": "ADME, cell-free, Canis lupus familiaris", "how_it_was_run": "(§1)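 Compound stability measured in plasma of each species in vitro.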"}, "[2]": {"assay": "Plasma concentration in cynomolgus monkey at 30 mg/kg, iv after 15 mins", "format": "ADME, organism-based, Macaca fascicularis", "parameters": "dose 30 mg/kg, route intravenous"}, "Cytochrome P450 1A2": {"target": "T1, Cytochrome P450 1A2 (Homo sapiens, UniProt P05177)", "T1 sequence (P05177 whole entry)": "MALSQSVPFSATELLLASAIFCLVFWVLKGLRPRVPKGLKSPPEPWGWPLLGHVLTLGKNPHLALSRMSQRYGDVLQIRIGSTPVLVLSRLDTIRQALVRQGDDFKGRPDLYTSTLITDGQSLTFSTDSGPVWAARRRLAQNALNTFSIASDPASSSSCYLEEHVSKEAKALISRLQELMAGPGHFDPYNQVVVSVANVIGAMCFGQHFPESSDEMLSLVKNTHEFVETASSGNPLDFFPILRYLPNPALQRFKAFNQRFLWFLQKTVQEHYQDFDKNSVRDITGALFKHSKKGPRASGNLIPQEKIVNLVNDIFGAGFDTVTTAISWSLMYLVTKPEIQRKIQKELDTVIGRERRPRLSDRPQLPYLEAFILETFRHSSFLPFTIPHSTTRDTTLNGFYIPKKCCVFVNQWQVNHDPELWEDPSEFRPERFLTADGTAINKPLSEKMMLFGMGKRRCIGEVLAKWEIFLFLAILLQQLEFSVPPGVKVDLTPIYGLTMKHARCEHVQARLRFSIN", "assay": "Inhibition of CYP1A2 (unknown origin)", "format": "ADME"}, "[3]": {"assay": "Lipophilicity, log P of the compound", "format": "physicochemical", "conditions": "octanol/water", "how_it_was_run": "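clogP calculated with ACD/Labs methods.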"}, "Cynomolgus monkey [4]": {"tested_on": "Cynomolgus monkey", "assay": "Cardiotoxicity in cynomolgus monkey assessed as blood arterial pressure and heart rate at 10 mg/kg, iv", "format": "toxicity, organism-based, Macaca fascicularis", "parameters": "dose 10 mg/kg, route intravenous", "conditions": "in vivo", "how_it_was_run": "(§2)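 Anaesthetized cynomolgus monkeys dosed 10 mg/kg i.v. Arterial blood pressure, heart rate and ECG (PR, QRS, QTc intervals) monitored. Plasma drug sampled at 5, 15 and 30 min post-dose.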"}, "CYP3A4 [5]": {"target": "T2, CYP3A4 (Homo sapiens, UniProt P08684)", "T2 sequence (P08684 whole entry)": "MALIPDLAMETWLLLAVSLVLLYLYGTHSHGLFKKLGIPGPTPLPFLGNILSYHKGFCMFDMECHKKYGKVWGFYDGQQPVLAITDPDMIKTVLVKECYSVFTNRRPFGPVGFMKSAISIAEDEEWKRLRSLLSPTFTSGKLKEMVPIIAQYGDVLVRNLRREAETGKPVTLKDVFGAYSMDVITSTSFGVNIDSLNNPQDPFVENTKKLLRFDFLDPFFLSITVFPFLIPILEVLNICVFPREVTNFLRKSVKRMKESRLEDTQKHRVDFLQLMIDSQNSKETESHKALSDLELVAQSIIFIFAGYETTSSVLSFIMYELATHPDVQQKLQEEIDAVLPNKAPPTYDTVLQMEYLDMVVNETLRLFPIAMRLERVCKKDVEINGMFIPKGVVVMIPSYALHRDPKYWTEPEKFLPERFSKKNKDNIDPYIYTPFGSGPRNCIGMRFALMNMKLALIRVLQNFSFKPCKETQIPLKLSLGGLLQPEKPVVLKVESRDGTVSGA", "assay": "Inhibition of CYP3A4 (unknown origin) at 0.5 uM", "format": "ADME"}, "[6]": {"target": "Sigma non-opioid intracellular receptor 1 (Homo sapiens) (UniProt Q99720)", "sequence (Q99720 whole entry)": "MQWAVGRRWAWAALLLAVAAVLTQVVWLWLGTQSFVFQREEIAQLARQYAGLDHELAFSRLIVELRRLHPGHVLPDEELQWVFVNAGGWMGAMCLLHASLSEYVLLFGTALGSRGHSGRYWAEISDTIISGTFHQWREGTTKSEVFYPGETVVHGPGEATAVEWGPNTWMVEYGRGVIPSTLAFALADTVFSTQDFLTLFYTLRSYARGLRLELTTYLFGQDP", "assay": "Inhibition of sigma 1 receptor (unknown origin) at 10 uM", "how_it_was_run": "(§3)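 CEREP selectivity panel: percent inhibition of control specific binding at 10 µM.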"}, "[7]": {"assay": "Metabolic stability in rabbit microsomes", "format": "ADME, Oryctolagus cuniculus, Microsome", "how_it_was_run": "(§4)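 Percentage biotransformation measured in vitro in liver microsomes of each species.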"}, "Homo sapiens": {"organism": "Homo sapiens", "assay": "Inhibition of sigma 2 receptor (unknown origin) at 10 uM", "how_it_was_run": "as §3"}, "Mus musculus [8]": {"tested_on": "Mus musculus", "assay": "Toxicity in mouse assessed as behavioral side effect at 10 to 30 mg/kg, po", "format": "organism-based", "parameters": "dose 10-30 mg/kg, route oral", "conditions": "in vivo", "how_it_was_run": "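Acute oral behavioral safety evaluation in mice. Oral doses were 0, 10 and 30 mg/kg. Behavioral, neurologic and autonomic signs were scored.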"}, "[9]": {"assay": "Elimination half life in OF1 mouse brain at 10 mg/kg, po", "format": "ADME, organism-based", "parameters": "dose 10 mg/kg, route oral", "conditions": "read-out: beta t1/2 (converted)", "how_it_was_run": "(§5)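 Oral gavage at 10 mg/kg to male OF1 mice (vehicle 5% DMSO/0.5% MC/0.2% Tween80, 1.0 mg/mL) or male Sprague-Dawley rats (vehicle 0.5% MC/0.2% Tween80, 1.0 mg/mL). Plasma and brain exposure and half-life determined.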"}, "[10]": {"assay": "Biotransformation in human microsomes", "format": "ADME, Microsome", "conditions": "read-out: Activity", "how_it_was_run": "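Percentage biotransformation measured in human liver microsomes in vitro.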"}, "[11]": {"assay": "Ratio of AUC (0 to infinity) in OF1 mouse brain to AUC (0 to infinity) in OF1 mouse plasma at 2 mg/kg, iv", "format": "ADME, organism-based", "parameters": "dose 2 mg/kg, route intravenous", "conditions": "read-out: Ratio AUC", "how_it_was_run": "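Male OF1 mice received 2 mg/kg i.v. (1.0 mg/mL in 50% 1-methyl-2-pyrrolidinone/saline) or 10 mg/kg p.o. (1.0 mg/mL in 5% DMSO/0.5% MC/0.2% Tween80). Plasma and brain AUC0-inf were measured, and the B/P ratio was calculated from i.v. AUC0-inf.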"}, "[12]": {"assay": "Metabolic stability in guinea pig plasma", "format": "ADME, cell-free, Cavia porcellus", "how_it_was_run": "as §1"}, "Mus musculus [13]": {"tested_on": "Mus musculus", "assay": "Autonomic toxicity in mouse at 10 to 30 mg/kg, po", "format": "organism-based", "parameters": "dose 10-30 mg/kg, route oral", "conditions": "in vivo", "how_it_was_run": "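Acute oral behavioural safety evaluation in grouped mice at 0, 10 and 30 mg/kg p.o. Animals scored for behavioural, neurologic and autonomic signs.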"}, "Cynomolgus monkey [14]": {"tested_on": "Cynomolgus monkey", "assay": "Cardiotoxicity in cynomolgus monkey assessed as PR, QRS, QTc interval at 10 mg/kg, iv", "format": "toxicity, organism-based, Macaca fascicularis", "parameters": "dose 10 mg/kg, route intravenous", "conditions": "in vivo", "how_it_was_run": "as §2"}, "[15]": {"assay": "Plasma concentration in cynomolgus monkey at 10 mg/kg, iv after 5 mins", "format": "ADME, organism-based, Macaca fascicularis", "parameters": "dose 10 mg/kg, route intravenous", "how_it_was_run": "(§6)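 Anaesthetized cynomolgus monkeys were dosed 10 mg/kg i.v. Plasma drug concentrations were measured at 5, 15 and 30 min post-dose, alongside arterial pressure, heart rate and ECG intervals.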"}, "[16]": {"assay": "Elimination half life in Sprague-Dawley rat brain at 10 mg/kg, po", "format": "ADME, organism-based", "parameters": "dose 10 mg/kg, route oral", "conditions": "read-out: beta t1/2 (converted)", "how_it_was_run": "as §5"}, "Rattus norvegicus": {"tested_on": "Rattus norvegicus", "assay": "Awakening activity in rat assessed as increased wakefulness at 3 to 10 mg/kg, po", "format": "functional, organism-based", "how_it_was_run": "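Rats given compound orally at 3 or 10 mg/kg, or reference drugs i.p. or p.o. at 10 mg/kg. EEG recorded during the light phase and scored as wakefulness, slow wave sleep and REM sleep. Time-course analysis of the effects.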"}, "Plasma [17]": {"tested_on": "Plasma", "assay": "Metabolic stability in monkey plasma", "format": "ADME, cell-free, Macaca mulatta", "conditions": "rhesus monkey", "how_it_was_run": "as §1"}, "[18]": {"assay": "Genotoxicity in micronucleus (unknown origin) at 5 to 950 ug/ml in presence of human liver microsomes", "format": "toxicity, Microsome", "how_it_was_run": "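Ames II and micronucleus tests, Ames over 3–1000 µg/mL and MNT over 5–950 µg/mL. Each run with and without metabolic activation by human liver microsome preparations.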"}, "[19]": {"assay": "Elimination half life in OF1 mouse plasma at 2 mg/kg, iv", "format": "ADME, organism-based", "parameters": "dose 2 mg/kg, route intravenous", "conditions": "read-out: beta t1/2 (converted)", "how_it_was_run": "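Male OF1 mice or male Sprague-Dawley rats, single 2 mg/kg i.v. dose. Mouse vehicle 50% 1-methyl-2-pyrrolidinone in saline at 1.0 mg/mL; rat vehicle saline at 0.5 mg/mL. Plasma and brain levels followed over time; AUC0-inf, t1/2 and clearance derived from exposure. Brain/plasma ratio uses i.v. AUC0-inf.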"}, "Mus musculus [20]": {"tested_on": "Mus musculus", "assay": "Toxicity in mouse assessed as behavioral side effect at 30 mg/kg, po", "format": "organism-based", "parameters": "dose 30 mg/kg, route oral", "conditions": "in vivo", "how_it_was_run": "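Group acute oral behavioral safety study in mice at 30 mg/kg p.o., scored for behavioral side effects.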"}, "[21]": {"assay": "Elimination half life in OF1 mouse plasma at 10 mg/kg, po", "format": "ADME, organism-based", "parameters": "dose 10 mg/kg, route oral", "conditions": "read-out: beta t1/2 (converted)", "how_it_was_run": "as §5"}, "[22]": {"assay": "Solubility of the compound in water", "format": "physicochemical"}, "[23]": {"assay": "AUC in OF1 mouse brain at 10 mg/kg, po", "format": "ADME, organism-based", "parameters": "dose 10 mg/kg, route oral", "how_it_was_run": "as §5"}, "[24]": {"assay": "Inhibition of p-glycoprotein (unknown origin)", "conditions": "human"}, "[25]": {"assay": "Drug degradation in gastrointestinal tract simulation medium after 48 hrs at room temperature", "format": "physicochemical", "conditions": "read-out: Drug degradation", "how_it_was_run": "(§7)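 Compound kept 48 h at room temperature in water, aqueous solutions of pH 1.0–7.4, DMSO, or GI-tract simulation medium. Percent degradation measured.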"}, "[26]": {"assay": "Drug degradation in aqueous solution at pH 1.0 to 7.4 after 48 hrs at room temperature", "format": "physicochemical", "conditions": "read-out: Drug degradation", "how_it_was_run": "as §7"}, "CYP3A4 [27]": {"target": "T2, CYP3A4", "assay": "Inhibition of CYP3A4 (unknown origin) at 5 uM", "format": "ADME"}, "[28]": {"assay": "Metabolic stability in mouse microsomes", "format": "ADME, Microsome", "how_it_was_run": "as §4"}, "[29]": {"assay": "Plasma concentration in cynomolgus monkey at 10 mg/kg, iv after 15 mins", "format": "ADME, organism-based, Macaca fascicularis", "parameters": "dose 10 mg/kg, route intravenous", "how_it_was_run": "as §6"}}, "note": "Active and inactive are the calls of the source. No cut-off for these calls is given here."}
{"smiles": "Cc1cc(N2CC[C@H](N3CCC[C@@H]3C)C2)ccc1NC(=O)C1CCOCC1", "values": [{"measurement": "inhibition (INH)", "setting": "Cytochrome P450 2C9", "result": "Active"}, {"measurement": "Stability", "setting": "Plasma [1]", "result": "Stable"}, {"measurement": "concentration at 0.25 h", "setting": "[2]", "result": 11, "unit": "µM"}, {"measurement": "inhibition (INH)", "setting": "Cytochrome P450 1A2", "result": "Active"}, {"measurement": "logP", "setting": "[3]", "result": 1.31}, {"measurement": "Activity", "setting": "Cynomolgus monkey [4]", "result": "Non-toxic"}, {"measurement": "inhibition at 0.5 µM", "setting": "CYP3A4 [5]", "result": 49, "unit": "%"}, {"measurement": "inhibition", "setting": "[6]", "result": 53, "unit": "%"}, {"measurement": "Stability", "setting": "[7]", "result": "Stable"}, {"measurement": "inhibition", "setting": "Homo sapiens", "result": 53, "unit": "%"}, {"measurement": "Activity", "setting": "Mus musculus [8]", "result": "Non-toxic"}, {"measurement": "half-life", "setting": "[9]", "result": 1.9, "unit": "h"}, {"measurement": "metabolised", "setting": "[10]", "result": "< 5", "unit": "%"}, {"measurement": "Kp", "setting": "[11]", "result": 0.35}, {"measurement": "Stability", "setting": "[12]", "result": "Stable"}, {"measurement": "Activity", "setting": "Mus musculus [13]", "result": "Non-toxic"}, {"measurement": "Activity", "setting": "Cynomolgus monkey [14]", "result": "Non-toxic"}, {"measurement": "concentration at 5 min", "setting": "[15]", "result": 28, "unit": "µM"}, {"measurement": "half-life", "setting": "[16]", "result": 3.8, "unit": "h"}, {"measurement": "Activity", "setting": "Rattus norvegicus", "result": "Active"}, {"measurement": "Stability", "setting": "Plasma [17]", "result": "Stable"}, {"measurement": "Activity", "setting": "[18]", "result": "Non-toxic"}, {"measurement": "half-life", "setting": "[19]", "result": 3.6, "unit": "h"}, {"measurement": "Activity", "setting": "Mus musculus [20]", "result": "Non-toxic"}, {"measurement": "half-life", "setting": "[21]", "result": 2.3, "unit": "h"}, {"measurement": "solubility", "setting": "[22]", "result": 1100, "unit": "µg/mL"}, {"measurement": "AUC", "setting": "[23]", "result": 1200, "unit": "ng·h/mL"}, {"measurement": "inhibition (INH)", "setting": "[24]", "result": "Not Active"}, {"measurement": "degraded at 48 h", "setting": "[25]", "result": "< 2", "unit": "%"}, {"measurement": "degraded at 48 h", "setting": "[26]", "result": "< 2", "unit": "%"}, {"measurement": "inhibition at 5 µM", "setting": "CYP3A4 [27]", "result": 61, "unit": "%"}, {"measurement": "Stability", "setting": "[28]", "result": "Stable"}, {"measurement": "concentration at 0.25 h", "setting": "[29]", "result": 14, "unit": "µM"}]}
